Reference: ChEMBL document CHEMBL1138185, “Discovery of protein phosphatase 2C inhibitors by virtual screening” (J Med Chem, 2006)
Calls of active or inactive are those of the source. No cut-off for these calls is given here.

Tests used:
[1] = molecular target: Protein phosphatase 1A (Rattus norvegicus) (UniProt P20650); test: Inhibition of PP2C alpha at 100 uM
[2] = Inhibition of PP1 at 100 uM
Outline: (§1)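 PP1 catalytic fragment acting on 32P-labeled phosphorylase a, which was made from rabbit muscle phosphorylase b with phosphorylase kinase. Duplicate reactions were started with substrate, run 10 min at room temperature and stopped with TCA. Released 32P measured by Cerenkov counting.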

[3] = Inhibition of PP2A
Outline: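 Substrate: DARPP-32 pThr34, from rat DARPP-32 expressed in E. coli as a His-tag fusion and phosphorylated by PKA with γ-32P-ATP. Enzyme: PP2A trimer partially purified from rat brain. Duplicate reactions, 10 min at room temperature, stopped with TCA. Supernatant and pellet 32P counted by Cerenkov.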

[4] = molecular target: Calcineurin PP2B (Rattus norvegicus); test: Inhibition of PP2B
[5] = Inhibition of PP1
Outline: as §1

[6] = molecular target: Protein phosphatase 1A (Rattus norvegicus) (UniProt P20650); test: Inhibition of PP2C alpha

Protein phosphatase 1A (Rattus norvegicus), sequence (P20650 whole entry, looked up): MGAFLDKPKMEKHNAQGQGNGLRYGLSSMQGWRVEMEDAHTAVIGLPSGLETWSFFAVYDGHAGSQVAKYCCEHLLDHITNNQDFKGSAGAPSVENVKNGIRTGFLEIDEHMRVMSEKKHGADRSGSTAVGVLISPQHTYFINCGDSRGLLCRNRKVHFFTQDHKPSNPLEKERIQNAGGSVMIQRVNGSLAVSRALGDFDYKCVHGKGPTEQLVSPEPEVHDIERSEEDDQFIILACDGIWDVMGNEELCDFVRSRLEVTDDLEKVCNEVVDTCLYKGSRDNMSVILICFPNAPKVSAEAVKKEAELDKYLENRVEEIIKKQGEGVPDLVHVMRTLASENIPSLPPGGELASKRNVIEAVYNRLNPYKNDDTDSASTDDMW

Row | Structure (SMILES) | inhibition [1] | Activity [3] | other results
1 | Ic1ccc2c(c1)N(c1ccccc1)c1cc(Nc3ccc4nc5ccc(I)cc5[n+](-c5ccccc5)c4c3)ccc1N2 | > 50% | – | –
2 | Cc1cc(N)c2cc(NC(=O)Nc3ccc4nc(C)cc(N)c4c3)ccc2n1 | > 30% | Active | Activity [2]: Active
3 | CC1(C)N=C(N)N=C(N)N1c1ccc(CCCCc2ccccc2)cc1 | – | – | IC50 [3]: 50 µM; IC50 [4]: 50 µM; IC50 [5]: 50 µM
4 | CC1Oc2cc3c(-c4c(O)cc(O)c5c(O)c6c(cc45)OC(C)C(C)C6=O)c(O)cc(O)c3c(O)c2C(=O)C1C (configuration not stated) | – | Active | –
5 | CC(C)CC(N)C(=O)Nc1ccc2ccccc2c1 (configuration not stated) | > 30% | – | –

Now from value to compound, other results behind:

Row | inhibition [1] | Activity [3] | Structure (SMILES) | other results
6 | – | Active | CCCCCCCCCCCC1N=C(N)N=C(N)N1c1cccc(Br)c1 (configuration not stated) | –
7 | > 50% | – | C/N=C(N)/N=C(\N)Nc1cc2ccccc2c2ccccc12 | IC50 [6]: 20 µM
